These entries were drawn from the full list.
Apaf-1 act: activators of human Apaf-1 apoptosome, primary screen, biochemical, DEVD-Rh110 fluorescence, uHTS; Apoptotic protease-activating factor 1 (Homo sapiens), O14727; Apaf-1 apoptosome caspase-3 activation; stronger effect = lower value; activity change, negative = activation, % at 20 µM; hit rate 0.31% among 330,000; AID 489031, 2010;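 active means activity change at or below -40% at 20 µM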
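Assay system – biochemical Apaf-1 apoptosome reconstitution · Medium – 20 mM HEPES buffer, pH 7.5, containing CHAPS and BSA · Incubation – 30 min preincubation, 50 min reaction, room temperature · Measured by – Caspase-3-released Rh110 fluorescence, 540 nm emission, 480 nm excitation · Read-out – Caspase-3 cleavage activity downstream of Apaf-1 activation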
Rh110 act interf: Rh110 fluorescence interference by putative Apaf-1 activators, confirmation, artefact control for Apaf-1 activator project, biochemical, 20 µM. AID 504616, 2011. shares compounds with Apaf-1 act. quenched caspase reaction, Ex480/Em540. fluorescence interference (activity change), % at 20 µM, hits read low. 980 tested, under 10 active;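 active means mean activity change at or below -40% when tested at 20 µM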
Apaf-1 act conf: Apaf-1 activators, single-dose retest, confirmation, biochemical, fluorescence, DEVD-Rh110, 20 µM; hit rate 5% among 980; AID 504617, 2011; activity change, negative = activation, % at 20 µM; shares compounds with Apaf-1 act; reconstituted apoptosome caspase-3 activity; stronger effect = lower value;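 active means mean activity change at or below -40%, meaning activation of 40% or more, at 20 µM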
Apaf1 act interf: fluorescence interference of Apaf-1 activator hits, dose response, artefact control for Apaf-1 activator project; fluorescence interference counterscreen, Apaf-1 activator assay; EC50, µM; AID 588592, 2011; 55 tested, under 10 active; shares compounds with Apaf-1 act; call rule not given here
A number is an active result; - = inactive; . = no result given.

SMILES | Apaf-1 act | Rh110 act interf | Apaf-1 act conf | others
CCCCCc1cc(=O)oc2c(C(CCN3CCCC(C)C3)c3ccc4c(c3)OCO4)c(OC)cc(OC)c12 (stereo not given) | - | . | .
N#Cc1ccccc1OCC(=O)OCC(=O)N1CCCC1 | -110.1 | - | -
COc1ccc(/C=C/C(=O)Nc2cc(C)nn2-c2nc3ccccc3[nH]2)cc1 | -56.2 | - | -
C=CCNC(C(=O)Nc1cccc(OC)c1)c1ccccc1 (stereo not given) | - | . | .
Cc1c(CCC(C)C)c(=O)n2c([nH]c3ccccc32)c1C#N | - | . | .
Cc1[nH]cnc1CSCc1ccc(Cl)cc1 | -426 | - | -
COc1ccc(CC(=O)Nc2ccc(-c3nc4cc(C)ccc4o3)c(O)c2)cc1OC | - | . | .
CN1CCc2c(sc(NC(=O)c3ccc(C(=O)c4ccccc4)cc3)c2C(N)=O)C1 | - | . | .
C(=N\c1c(-c2ccccc2)nc2n1CCS2)/c1ccccc1 | - | . | .
CCOC(=O)c1sc(NC(=O)c2ccco2)c(C#N)c1C | -210.9 | - | -
Cc1cc2oc3cc(NCCC4CCCN4C)ccc3c(=O)c2cc1C (stereo not given) | - | . | .
C=C(C)C(=O)Nc1cccc(C2=NOC3(C2)C[C@@H](C(N)=O)N(C(=O)/C=C/C=C/C)C3)c1 (stereo not given in full) | -326.2 | - | -129.2 | Apaf1 act interf=-
COC(=O)c1c(NC(=O)c2nc3ccccc3s2)sc2c1CC(C)(C)NC2(C)C | - | . | .
CCOC(=O)C1(CCOc2ccccc2)CCN(CC(O)CO)CC1 (stereo not given) | -53.4 | - | -
CCOc1ccc(/C=N/OCC(=O)Nc2cc(S(=O)(=O)N3CCOCC3)ccc2OC)cc1 | -55 | - | -
COCc1ccc(C(=O)N2CCCC(Nc3ccc(C(C)C)cc3)C2)o1 (stereo not given) | -107.3 | - | -
c1ccc(-c2sc3ccccc3c2-c2ccc(OCCN3CCCC3)cc2)cc1 | - | . | .
CCC12CCCN3CCc4c(n(c5ccccc45)C(O)(C(=O)OC)C1)C32 (stereo not given) | - | . | .
Cc1ccc(C(=O)NNc2cc(N3CCCC3)nc(N3CCCC3)n2)cc1 | - | . | .
COc1cc(OC)c2c(-c3ccccc3)cc(=O)oc2c1C(CCN1CCOCC1)c1ccc2c(c1)OCO2 (stereo not given) | - | . | .
CCOC(=O)C1CCN(C(=O)c2ccccc2NS(=O)(=O)c2ccccc2)CC1 | -496 | - | -
COC(=O)CCC(=O)OC1(C)C(=O)C=C2C=C(C3CC3)N(Cc3ccccc3)C=C2C1=O (stereo not given) | - | . | .
CC(=O)Nc1ccc(S(=O)(=O)/N=C2\C(=O)c3ccccc3C([O-])=C2n2cc[n+](-c3ccccn3)c2)cc1 | - | . | .
C[C@H](CO)N1C[C@H](C)[C@@H](CN(C)Cc2ccc(Cl)c(Cl)c2)Oc2c(NC(=O)CCC(F)(F)F)cccc2C1=O | - | . | .
COCCn1c(=S)[nH]c2cc(OC)c(OC)cc2c1=O | -92.6 | - | -
SMILES | Apaf-1 act | Rh110 act interf | Apaf-1 act conf | others
CC(C)c1ccc2[nH]c(O)c(N=NC(=O)c3ccc(CSc4nncn4C)cc3)c2c1 | -74.3 | - | -
COc1cc(OC)c(NC2=CC(=O)C(=O)c3ccccc32)cc1Cl | - | . | .
Fc1ccc(F)c(C2=NNC(=Nc3ccccc3F)SC2)c1 | -44.9 | - | -
Cc1cc2occ(CC(=O)NC3CCCc4ccccc43)c2cc1C (stereo not given) | -163.8 | - | -
CC(=O)Nc1cccc(C(=O)NC(C)c2ccc(-n3ccnc3)cc2)c1 (stereo not given) | - | . | .
COC(=O)CCC(=O)OC1(C)C(=O)C=C2C=C(C3CC3)N(CCCCO)C=C2C1=O (stereo not given) | - | . | .
CC(C)N1CCc2c(sc(NC(=O)c3ccc(S(=O)(=O)N4CCc5ccccc54)cc3)c2C(N)=O)C1 | - | . | .
Cc1cc(NC(=O)CCCn2nc([N+](=O)[O-])c(Br)c2C)no1 | - | . | .
COc1ccc2c(c1)OC/C(=C/c1cccs1)C2=O | -94 | - | -
Cc1ccc(-c2ccc(/C=N/N=C3/NC(=O)C(CC(=O)O)S3)o2)c([N+](=O)[O-])c1 (stereo not given) | - | . | .
CN(C)CCCN(C(=O)c1ccc(S(=O)(=O)N2CCc3ccccc3C2)cc1)c1nc2ccc(F)cc2s1 | - | . | .
COc1cc2cc(NC(C)=O)cc(NCc3ccccc3)c2cc1OC | - | . | .
COc1ccc(NC(=S)N2CCC(C(=O)c3ccc(C)cc3)CC2)cc1 | -102.6 | - | -
